Assay results reported in article PMC9199349 (ACS chemical biology, 2020).
“Also recorded” adds a separate entry of the source. Where two headings read alike, the source gives them in different places.

Columns and labels:
[1] = target: human OGG1 (Homo sapiens, UniProt O15527); assay type: biochemical; settings: for inhibition of excision of 8-OH-Gua by OGG1 / inhibition of excision of FapyAde by OGG1: inhibitor 10 μmol/L, genomic DNA, GC-MS/MS; for inhibition at 10 µM: read-out: inhibition of excision of FapyGua by OGG1
human OGG1, sequence (O15527 whole entry): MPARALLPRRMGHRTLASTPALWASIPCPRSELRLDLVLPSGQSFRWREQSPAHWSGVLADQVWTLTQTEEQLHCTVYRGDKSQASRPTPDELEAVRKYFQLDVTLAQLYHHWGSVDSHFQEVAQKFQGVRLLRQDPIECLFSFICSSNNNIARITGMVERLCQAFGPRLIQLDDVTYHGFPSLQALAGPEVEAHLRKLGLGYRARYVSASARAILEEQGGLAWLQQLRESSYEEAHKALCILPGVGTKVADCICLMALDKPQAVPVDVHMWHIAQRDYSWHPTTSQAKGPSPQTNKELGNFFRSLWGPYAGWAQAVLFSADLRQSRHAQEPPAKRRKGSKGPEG
How it was run: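 Test compound was dissolved in DMSO and added to the reaction mixture of human OGG1 with genomic DNA carrying multiple oxidatively-induced lesions. It was screened at 10 μmol/L, then tested from 0.05 to 10 μmol/L. Excised 8-OH-Gua, FapyGua and FapyAde were quantified by isotope-dilution GC-MS/MS. Controls were no enzyme, no inhibitor, and DMSO alone. Standard deviations were given; significance was set at p < 0.05.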

[2] = system: OGG1; settings: read-out: IC50 OGG1, cited from earlier work
[3] = system: HEK293T and HeLa cells; settings: cited from earlier work
[4] = system: MTH1; settings: read-out: IC50 MTH1; dual inhibitor; cited from earlier work
[5] = system: other BER enzymes / other DNA glycosylases; settings: cited from earlier work
[6] = system: Pseudomonas aeruginosa; settings: mice infected with Pseudomonas aeruginosa; cited from earlier work
[7] = system: HeLa cells; settings: LC-MS/MS with isotope-dilution; cited from earlier work
[8] = highest concentration of 100 μmol/L

Compound	inhibition of excision of 8-OH-Gua by OGG1 [1]	inhibition of excision of FapyAde by OGG1 [1]	inhibition at 10 µM [1] [%]	IC50 ([2]; dual inhibitor) [nM]	toxicity ([3]; concentrations up to 10 μmol/L)	toxicity [3, 8]	IC50 [4] [nM]	IC50 ([2]; fluorogenic assay of 8-OH-Gua excision) [nM]	selectivity for OGG1 over other BER enzymes [5]	inflammation and mortality / survival [6]	level of 8-OH-Gua in DNA [7]
Cc1cnc(N)nc1OCCNC(=O)c1cccc(-c2ccc(S(=O)(=O)Nc3ccc4c(c3)N(C(=O)C3CC3)CCC4)cc2)c1 [SU0383, N-(2-((2-Amino-5-methylpyrimidin-4-yl)oxy)ethyl)-4’-(N-(1-(cyclopropanecarbonyl)-1,2,3,4-tetrahydroquinolin-7-yl)sulfamoyl)-[1,1’-biphenyl]-3-carboxamide]	significant inhibition	quite significant	~30	490	little or no toxicity	moderate toxicity	34				
NC(=O)c1cccc(-c2ccc(S(=O)(=O)Nc3ccc4c(c3)N(C(=O)C3CC3)CCC4)cc2)c1 [SU0268, 4’-(N-(1-(cyclopropanecarbonyl)-1,2,3,4-tetrahydroquinolin-7-yl)sulfamoyl)-[1,1’-biphenyl]-3-carboxamide]	strongly inhibited	quite significant	~60		little or no toxicity	moderate toxicity		59	selective for inhibiting OGG1 over other BER enzymes	reduced both inflammation and proinflammatory cytokines, and improved animal survival; also recorded: efficacy in reducing inflammation and mortality	increase the level of 8-OH-Gua in DNA
